Reference: ChEMBL document CHEMBL1145604, “Fragment-based discovery of hepatitis C virus NS5b RNA polymerase inhibitors” (Bioorg Med Chem Lett, 2008)

Legend:
[1] = Inhibition of HCV NS5b RNA polymerase assessed as [3H]UTP incorporation into RNA; set-up: species or system Hepacivirus hominis
In short: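 NS5B570n-BK (200 nM) with poly-A:oligo U₁₆ template:primer (8.4 µg/mL), 2.1 µCi tritiated UTP, 1 µM ATP, CTP, GTP in 40 mM Tris-HCl pH 8.0, NaCl, 4 mM DTT, 4 mM MgCl₂; compound serially diluted in DMSO. 2 h at 30 °C, TCA stop, filtration, scintillation counting. IC50 from duplicate means.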

[2] = Binding affinity to HCV NS5b RNA polymerase by SPR assay; set-up: species or system Hepacivirus hominis
Hepatitis C virus = assay: Antiviral activity against Hepatitis C virus by replicon assay; assay type: functional, organism-based, Hepacivirus hominis

Compound | IC50 [1] [µM] | Kd [2] [µM] | EC50 (Hepatitis C virus) [µM]
C[C@@H]1C[C@H](C)CN(C(=O)c2cc(Br)ccc2NS(C)(=O)=O)C1 | 7.5 | – | –
Nc1ccc(Br)cc1C(=O)N1CCCCC1 | > 500 | – | –
Nc1ccc(Br)cc1C(=O)N1CCOCC1 | > 500 | – | –
C[C@@H]1C[C@H](C)CN(C(=O)c2cc(Br)ccc2NC(=O)CCC(=O)c2cccs2)C1 | 0.44 | 0.97 | 4.3
Nc1ccc(Br)cc1C(=O)NCc1ccccc1 | > 500 | – | –
Nc1ccc(Br)cc1C(=O)Nc1ccccc1Cl | 178 | – | –
C[C@@H]1C[C@H](C)CN(C(=O)c2cc(Br)ccc2NC(=O)CC(=O)N(C)C)C1 | 11 | – | –
C[C@@H]1C[C@H](C)CN(C(=O)c2cc(Br)ccc2NC(=O)[C@@H]2C[C@@H](O)CN2C(=O)c2ccco2)C1 | 1.03 | 0.15 | 3.7
C[C@@H]1C[C@H](C)CN(C(=O)c2cc(Br)ccc2NC(=O)[C@@H]2CCCN2C(=O)c2cccnc2)C1 | 0.35 | 1.28 | 12.9
C[C@@H]1C[C@H](C)CN(C(=O)c2cc(Br)ccc2NC(=O)CCC(N)=O)C1 | 4.3 | 9.4 | –
C[C@@H]1C[C@H](C)CN(C(=O)c2cc(Br)ccc2NC(=O)CCCC(=O)O)C1 | 9 | – | –
C[C@@H]1C[C@H](C)CN(C(=O)c2cc(Br)ccc2NC(=O)CNC(=O)c2cccnc2)C1 | 0.43 | 0.57 | 5.7
CC1CCCN(C(=O)c2cc(Br)ccc2N)C1 (stereo not given) | 170 | 192 | –
Cc1cc(CNC(=O)Nc2ccc(Br)cc2C(=O)N2C[C@H](C)C[C@H](C)C2)nn1C | 0.17 | 0.37 | 4.6
Nc1ccc(Br)cc1C(=O)N1CCc2ccccc2C1 | 132 | 210 | –
O=C(O)CCC(=O)Nc1ccc(Br)cc1C(=O)NCC1CCCCC1 | > 500 | – | –
C[C@@H]1C[C@H](C)CN(C(=O)c2cc(Br)ccc2NC(=O)CCC(=O)N2CCOCC2)C1 | 0.25 | – | 7.4
C[C@@H]1C[C@H](C)CN(C(=O)c2cc(Br)ccc2N)C1 | 17 | – | –
C[C@@H]1CN(C(=O)c2cc(Br)ccc2N)C[C@H](C)O1 | 190 | 36 | –
C[C@@H]1C[C@H](C)CN(C(=O)c2cc(Br)ccc2NC(=O)CCC(=O)c2ccccn2)C1 | 0.54 | 1.85 | –
C[C@@H]1C[C@H](C)CN(C(=O)c2cc(Br)ccc2NC(=O)NCC(=O)N(C)C)C1 | 0.6 | 0.46 | 5.6
Cc1cnc(CNC(=O)Nc2ccc(Br)cc2C(=O)N2C[C@H](C)C[C@H](C)C2)cn1 | 0.36 | 0.35 | 6.9
O=C(O)CCC(=O)Nc1ccc(Br)cc1C(=O)N1CCSCC1 | 533 | – | –

Continued, values first:

IC50 [1] [µM] | Kd [2] [µM] | EC50 (Hepatitis C virus) [µM] | Compound
11 | 1.7 | – | CC(=O)Nc1ccc(Br)cc1C(=O)N1C[C@H](C)C[C@H](C)C1
2.1 | – | – | COC(=O)CCC(=O)Nc1ccc(Br)cc1C(=O)N1C[C@H](C)C[C@H](C)C1
1 | – | 22.8 | C[C@@H]1C[C@H](C)CN(C(=O)c2cc(Br)ccc2NC(=O)CCC(=O)O)C1
0.13 | 0.54 | 5.5 | C[C@@H]1C[C@H](C)CN(C(=O)c2cc(Br)ccc2NC(=O)CNC(=O)c2ccccc2)C1
0.59 | 1.04 | 7.9 | C[C@@H]1C[C@H](C)CN(C(=O)c2cc(Br)ccc2NC(=O)CCC(=O)c2cccnc2)C1
0.25 | 1.02 | 8.7 | C[C@@H]1C[C@H](C)CN(C(=O)c2cc(Br)ccc2NC(=O)CNC(=O)c2ccco2)C1
> 500 | – | – | CC(C)NC(=O)c1cc(Br)ccc1NC(=O)CCC(=O)O
1 | 0.8 | 4.9 | C[C@@H]1C[C@H](C)CN(C(=O)c2cc(Br)ccc2NC(=O)NCc2ccc(N(C)C)cc2)C1
0.4 | 0.3 | 6.1 | C[C@@H]1C[C@H](C)CN(C(=O)c2cc(Br)ccc2NC(=O)CCC(=O)N(C)C)C1
> 500 | – | – | Nc1ccc(Br)cc1C(=O)N1CCCC1
